OX1R antag-1 = antagonists of human orexin 1 receptor (OX1R); OX1R-expressing cells, FRET antagonist read-out; inhibition, % at 6.6 µM; 1.8% of 330,000 active; AID 485270; in the data active = inhibition mostly above about 38%, no sharp cut-off; inactive = mostly below about 40%
OX1R antag-2 = human HCRTR1 antagonism; O43613; CHO/OX1R cells, Fluo-8 calcium fluorescence, orexin A; inhibition, % at 5 µM; 0.43% of 330,000 active; AID 434989;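 active = inhibition above its plate's threshold, mean inhibition of all tested compounds on the plate plus 3 SD, cut at about 37% in these data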
OXTR ag = agonists of human oxytocin receptor | activation, % at 3 µM | 0.32% of 320,000 active | P30559 | CHO-OTR cells, Fluo-8 calcium fluorescence; normalized: DMSO 0%, oxytocin 100%;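 active = activation above the mean of all tested compounds plus 3 SD, cutoff set per screening run, cut at about 20% in these data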;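 also: peak over basal fluorescence ratio from a 100 s FLIPR kinetic read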
Target sequence (P30559 whole entry, looked up): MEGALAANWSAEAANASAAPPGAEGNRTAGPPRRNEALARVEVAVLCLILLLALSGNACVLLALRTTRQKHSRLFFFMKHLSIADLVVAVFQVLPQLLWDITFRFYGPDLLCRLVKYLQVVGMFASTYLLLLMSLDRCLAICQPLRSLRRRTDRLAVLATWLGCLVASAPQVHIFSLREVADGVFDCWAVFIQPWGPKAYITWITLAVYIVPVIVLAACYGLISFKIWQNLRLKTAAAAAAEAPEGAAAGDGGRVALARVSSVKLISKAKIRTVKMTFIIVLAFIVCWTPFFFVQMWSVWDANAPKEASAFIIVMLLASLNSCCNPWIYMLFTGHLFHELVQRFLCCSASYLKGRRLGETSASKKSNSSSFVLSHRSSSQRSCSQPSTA
CHO parental Ca = signal in parental CHO cells, OX1R antagonist counter-screen; 0.63% of 330,000 active; parental CHO-K1, ATP-induced calcium, Fluo-8 fluorescence; inhibition, % at 5.6 µM; AID 463079;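 active = inhibition above that plate's mean sample inhibition plus 3 SD, cut at about 26% in these data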
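Material: parental CHO cells / Compound: single nominal dose of 5.6 µM per compound / Signal: Fluo-8 fluorescence / Replicates: singlicate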
OXTR potentiate = human OXTR potentiation; P30559; CHO-OTR cells, Fluo-8 calcium fluorescence, potentiator mode; 0% = oxytocin EC15, 100% = EC100; activation, % at 3 µM; 0.061% of 320,000 active;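 active = activation above that plate's cutoff, the mean activation of tested compounds plus 3 SD, cut at about 6.6% in these data, passing the limit was not always enough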
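test system = CHO-OTR cells, human receptor | compound = single-point 3.0 µM | schedule = 6 min compound pre-incubation at room temperature, 100 s kinetic read | signal = Fluo-8 no-wash calcium dye fluorescence, excitation 470-495 nm, emission 515-575 nm | repeats = single well per compound, singlicate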
V1R ag counter = counter-screen for oxytocin receptor agonists: human V1a receptor agonists; P37288; CHO-V1R cells, Fluo-8 calcium fluorescence, agonist mode; 0% DMSO, 100% 3 nM vasopressin; activation, % at 3 µM; 0.25% of 320,000 active;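 active = activation above the mean activation of all tested compounds plus 3 SD, per screening run, cut at about 20% in these data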;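 also: signal is peak over basal fluorescence ratio across a 100 second FLIPR read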
Each line names hits and unclear results; the compound was inactive in the other large screens. Only some compounds are listed: those with a hit (about 2.7% of all), similar ones and a draw of the others.

Cc1ccc2c(c1)CCCN2S(=O)(=O)c1cccc(C(=O)Nc2ccccc2C(=O)O)c1	OX1R antag-1 58
Cc1cc(C)c(S(=O)(=O)c2ccccc2C)c(SCC(C)C)n1	CHO parental Ca 57
CC(C)c1ccc(CNC(=O)C(=O)Nc2nccs2)cc1	none
CCn1cc([N+](=O)[O-])c(C(=O)N2N=C(c3ccc(Cl)c(Cl)c3)CC2c2ccccc2O)n1 (stereo unspecified)	OX1R antag-2 73.5, CHO parental Ca 44.3
CCc1cc(C(=O)NCC(c2ccco2)N2CCCCC2)sc1C (stereo unspecified)	none
O=C(NCc1ccccc1)c1onc(CSc2ccc(Cl)cc2)c1C(=O)NCC1CC1	none
O=C(COC(=O)/C=C/c1ccc([N+](=O)[O-])cc1)NCC1CCCCC1	none
CN1CCN(S(=O)(=O)c2ccc(Br)c3nsnc23)CC1	OX1R antag-1 64.9
COc1ccccc1NC(=S)NC(=O)Cc1ccc(Cl)cc1	OXTR ag 21.8, V1R ag counter 32.7
CCNc1nc(Oc2ccc(C(=O)OC)cc2)nc(N(C)C)n1	none
COc1cccc(OCC(=O)Nc2cc(Cl)ccc2Oc2ccccc2)c1	CHO parental Ca 40
COc1ccc2[nH]c(=O)c(CNc3cccc(C)c3)cc2c1	OX1R antag-1 48
Cc1ccc(OCc2ccccc2Br)c([N+](=O)[O-])n1	none
Cc1ccc(C(=O)OCC(=O)NC(C)C2CC3CCC2C3)cc1N (stereo unspecified)	none
CC(C)Cc1cc(C(=O)N(C)C2CCCN(Cc3ccccc3F)C2)n(C)n1 (stereo unspecified)	none
Cc1csc(SCC(=O)c2cc(C)n(Cc3cccs3)c2C)n1	CHO parental Ca 42.5
O=C(CSc1nnc(COc2ccccc2)o1)N1CCCCC1	none
COc1cc(C(=O)NCC2CCCN2S(=O)(=O)c2cccs2)cc(OC)c1OC (stereo unspecified)	none
COc1ccc(N2CCN(C(=O)CSc3nnc4n3C(C)(C)Cc3ccccc3-4)CC2)cc1	none
COc1ccc(Nc2ccc3c(c2)=NC2(CCCCC2)[N+]=3[O-])cc1	none
O=C(NCC1CCCO1)c1cc2c([nH]c3ccccc32)c(-c2cccc(Cl)c2)n1 (stereo unspecified)	OX1R antag-1 49.6
Cc1cc(C)n(C(=O)C(C)N2C(=O)c3ccccc3C2=O)n1 (stereo unspecified)	none
COc1ccc2nc(C)cc(SCC(=O)NNC(=O)COc3ccc(C)cc3)c2c1	none
Cc1ccc(CNC(=O)c2nnc(Cc3ccc(Cl)cc3)o2)cc1	CHO parental Ca 44
COc1ccc(-n2nc(C(=O)NCC(=O)Nc3cccc(Cl)c3)c3ccccc3c2=O)cc1OC	none
C[C@H](CO)N1C[C@H](C)[C@@H](CN(C)C(=O)NC2CCCCC2)Oc2ccc(NC(=O)Cc3ccccc3)cc2C1=O	none
Cc1ccsc1CNC1C2CC3CC(C2)CC1C3 (stereo unspecified)	none
Cn1c(Sc2ccc(C(=O)O)cc2[N+](=O)[O-])nnc1-c1ccccc1	OX1R antag-1 57
CC1CCN(c2cc(N3CCOCC3)c(F)cc2[N+](=O)[O-])CC1	none
CC(=O)Nc1cccc2c1C(=O)N(c1ccccc1C)C2=O	none
O=C(Nc1ccc(Cl)c([N+](=O)[O-])c1)c1ccc(NCCCN2CCOCC2)c([N+](=O)[O-])c1	CHO parental Ca 42.4
N=c1c(C(=O)NCc2ccco2)cc2c(=O)n3ccccc3nc2n1CC1CCCO1 (stereo unspecified)	OX1R antag-1 49.5
C=C1CCN(c2ccc(C(=O)O)cc2[N+](=O)[O-])CC1	OX1R antag-1 69.8
Cc1cc(C(=O)COC(=O)c2cccc(NS(C)(=O)=O)c2)c(C)n1CC1CCCO1 (stereo unspecified)	none
O=C(N/N=C/c1ccc(Cl)c([N+](=O)[O-])c1)C1CC1	OX1R antag-1 59.1
O=C(COC(=O)c1cc(=O)[nH]c2ccccc12)Nc1ccccc1F	none
O=C(NC1CC1)C1CCN(S(=O)(=O)c2ccc(Cl)c([N+](=O)[O-])c2)CC1	none
O=C1Nc2ccc(Br)cc2C1(O)c1ccccc1 (stereo unspecified)	none
O=C(/C=C/c1cccc([N+](=O)[O-])c1)Nc1cccc(NC(=O)c2ccco2)c1	none
Cn1cccc1/C=C1\CCC/C(=C\c2cccn2C)C1=O	OX1R antag-2 92.5, OXTR ag 75.0, CHO parental Ca 70.1, V1R ag counter 44.2
Cc1cc(C)cc(OCC(=O)N2N=C(C(F)(F)F)CC2(O)C(C)(C)C)c1 (stereo unspecified)	CHO parental Ca 39.7
c1ccc(-c2nnc3n2CCCC3)cc1	none
COc1cccc(Nc2nn3c(=O)c4ccccc4nc3s2)c1	OX1R antag-1 39
CC(C)CNC(=S)N1CCN(c2nc(-c3ccc(Cl)cc3)cs2)CC1	CHO parental Ca 39
Cc1nc2ccc([N+](=O)[O-])cc2s1	none
COCCOc1ccc(C(F)(F)F)cc1NC(=O)c1ccc(C)cc1	CHO parental Ca 38.6
Cc1ccc(NC(=O)c2cc3c(s2)CCCC3)cc1S(=O)(=O)Nc1ccccc1Cl	OX1R antag-1 70
Cc1ccc(-c2noc(CCCC(=O)NC3CCCCC3)n2)cc1	CHO parental Ca 39.6
CSc1cccc(NC(=O)/C=C/c2ccccc2)c1	none
COC(=O)[C@@H]1C[C@@H](c2ccccc2)[C@H](C)C1(C)C	none
CS(=O)(=O)c1ccc(Sc2nc3ccccc3[nH]2)c([N+](=O)[O-])c1	OX1R antag-1 44.3
CSCCC(NC(=O)c1cccc(C)c1)C(=O)OCC(=O)Nc1c(C)nn(-c2ccccc2)c1C (stereo unspecified)	none
O=C(Nc1ccncc1)c1cccc(S(=O)(=O)N2CCc3ccccc32)c1	OX1R antag-1 48, OX1R antag-2 48, CHO parental Ca 59
CCOC(=O)C(C)(C)n1nnc(-c2ccc([N+](=O)[O-])cc2)n1	none
COc1ccc(NC(=O)c2cn(-c3ccccc3)nc2-c2cc3ccccc3o2)cc1	none
CCc1ccccc1NC(=O)CSc1nc(-c2ccccc2)nn1C(=O)c1cccc([N+](=O)[O-])c1	OX1R antag-1 42.2
CC1CC(C)CN(C(=O)COC(=O)c2cc([N+](=O)[O-])ccc2N2CCOCC2)C1 (stereo unspecified)	OX1R antag-1 53

Screens (PubChem BioAssay)
